Test results from article PMC8154590 (The Journal of antibiotics, 2021).
Structures can show the parent of a compound that is named as a salt.

test system: M. smegmatis 70S ribosome (spectinomycin site: helix-34 of 16S rRNA and RpsE protein); assay: cell-free translation, luciferase read-out; type: biochemical, Mycolicibacterium smegmatis; conditions: purified 70S ribosomes, firefly luciferase mRNA
How it was run: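 Purified M. smegmatis 70S ribosomes were used in translation reactions programmed with firefly luciferase mRNA that was transcribed in vitro with T7 RNA polymerase. Inhibition was read as loss of luciferase activity. IC50 was taken as the drug concentration that inhibits luciferase activity by 50%.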

Compound	Ribosome translation inhibition IC50 [mg/L]
CN[C@@H]1[C@H](O)[C@H](NC)[C@H]2O[C@@]3(O)C(=O)C[C@@H](C)O[C@H]3O[C@@H]2[C@H]1O [compound 1, Spectinomycin]	0.36
CN[C@H]1[C@@H](O)[C@@H](NC)C[C@H]2O[C@@H]3O[C@H](C)C[C@@](O)(CNCc4ccc(F)cc4)[C@]3(O)O[C@H]12 [compound 7, 6-Deoxy-3’-dihydro-3’(R)-[(4-fluorobenzyl)aminomethyl]spectinomycin trihydrochloride]	23.3
CN[C@@H]1[C@H](O)[C@H](NC)[C@H]2O[C@@]3(O)C(=O)C[C@@H](C)O[C@H]3O[C@@H]2[C@@H]1Cl [compound 8, 6-Epi-chloro-6-deoxyspectinomycin dihydrochloride]	54.7
CN[C@H]1C[C@@H](NC)[C@H](O)[C@H]2O[C@@H]3O[C@H](C)CC(=O)[C@]3(O)O[C@@H]21 [compound 9, 2-Deoxyspectinomycin dihydrochloride]	> 60
CN[C@H]1C[C@@H](NC)[C@H](O)[C@H]2O[C@@H]3O[C@H](C)C[C@@H](NC(=O)Cc4ccccn4)[C@]3(O)O[C@@H]21 [compound 10, 2-Deoxy-3’-deoxy-3’-dihydro-3’(R)-[(pyridin-2-yl)acetylamino]spectinomycin dihydrochloride]	10.2
